Calls of active or inactive are those of the source. The calls are words filed in the database; no cut-off is given here.
Key:
A549 [1] = assay: Cytotoxicity against human A549 cells assessed as reduction in cell viability at 20 uM after 24 hrs by MTT assay; assay type: cell-based; settings: a549, 24 h
In short: (§1)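 A549 cells were exposed to compound in serum-free medium for 24 h, and viability was read by MTT assay. Mean ± SD of three independent experiments; Student's t test versus untreated control.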

A549 [2] = assay: Cytotoxicity against human A549 cells assessed as reduction in cell viability at 10 uM after 24 hrs by MTT assay; assay type: cell-based; settings: a549, 24 h; in short: as §1
[3] = Inhibition of FAK/AKT/ROCK signaling pathway in human A549 cells assessed as decrease in OPN-induced lamellipodia formation at 10 uM after 24 hrs by rhodamine phalloidin/DAPI staining based immunofluorescence assay; assay type: cell-based
In short: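 5 × 10^4 cells/well were seeded on chamber slides and treated with 1 nM OPN for 24 h with or without 10 μM compound. Cells were fixed in 4% formaldehyde/PBS pH 7.4 for 10 min and permeabilized in 0.5% Triton X-100 for 5 min. They were stained with 100 nM rhodamine phalloidin for 30 min at room temperature in the dark, counterstained with DAPI, and imaged by confocal microscopy at 600×.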

A549 [4] = assay: Anti-invasive activity in human A549 cells assessed as inhibition of OPN-induced cell invasion to matrigel coated invasion chamber at 5 uM preincubated for 30 mins followed by OPN stimulation measured after 24 hrs by boyden chamber assay; assay type: functional
In short: (§2)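 Boyden chamber with a Matrigel-coated filter. Cells were pretreated with compound for 30 min and loaded into the upper wells, with 1 nM OPN in the lower wells. After 24 h at 37 °C, cells were stained, random fields were photographed at 200×, and cells on the lower surface were counted. Mean ± SD of two independent experiments; Student's t test.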

A549 [5] = assay: Anti-invasive activity in human A549 cells assessed as inhibition of OPN-induced cell invasion to matrigel coated invasion chamber at 10 uM preincubated for 30 mins followed by OPN stimulation measured after 24 hrs by boyden chamber assay; assay type: functional; in short: as §2
[6] = Inhibition of FAK/AKT/ROCK signaling pathway in human A549 cells assessed as decrease in OPN-induced phosphorylation of cofilin at 5 to 10 uM after 24 hrs by Western blot analysis; assay type: cell-based
In short: (§3)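 A549 cells were given 1 nM OPN for 24 h with or without compound. 25–30 μg total protein per lane was probed with primary antibodies overnight at 4 °C, then secondary antibodies for 2 h at room temperature. Detection was by enhanced chemiluminescence, with densitometric band quantification. Mean ± SD of two independent experiments; Student's t test.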

[7] = Inhibition of FAK/AKT/ROCK signaling pathway in human A549 cells assessed as decrease in OPN-induced ROCK1 expression at 5 to 10 uM after 24 hrs by Western blot analysis; assay type: cell-based; in short: as §3
[8] = Inhibition of FAK/AKT/ROCK signaling pathway in human A549 cells assessed as decrease in OPN-induced phosphorylation of LIMK1/2 at 5 to 10 uM after 24 hrs by Western blot analysis; assay type: cell-based; in short: as §3
A549 [9] = assay: Effect on total ROCK1 protein level in OPN-stimulated human A549 cells at 5 to 10 uM after 24 hrs by Western blot analysis; assay type: ADME, cell-based; settings: a549, 24 h; in short: as §3
A549 [10] = assay: Effect on total LIMK1/2 protein level in OPN-stimulated human A549 cells at 5 to 10 uM after 24 hrs by Western blot analysis; assay type: ADME, cell-based; settings: a549, 24 h; in short: as §3
A549 [11] = assay: Effect on total cofilin protein level in OPN-stimulated human A549 cells at 5 to 10 uM after 24 hrs by Western blot analysis; assay type: ADME, cell-based; settings: a549, 24 h; in short: as §3
[12] = target: Focal adhesion kinase 1 (Homo sapiens) (UniProt Q05397); assay: Inhibition of FAK signaling pathway in human A549 cells assessed as decrease in OPN-induced FAK phosphorylation at 5 to 10 uM after 15 mins by Western blot analysis; assay type: cell-based
[13] = Inhibition of FAK/AKT/ROCK signaling pathway in human A549 cells assessed as decrease in OPN-induced AKT phosphorylation at 5 to 10 uM after 15 mins by Western blot analysis; assay type: cell-based
A549 [14] = assay: Effect on total FAK protein level in OPN-stimulated human A549 cells at 5 to 10 uM after 24 hrs by Western blot analysis; assay type: ADME, cell-based; settings: a549, 24 h; in short: as §3
A549 [15] = assay: Effect on total AKT protein level in OPN-stimulated human A549 cells at 5 to 10 uM after 24 hrs by Western blot analysis; assay type: ADME, cell-based; settings: a549, 24 h; in short: as §3

Focal adhesion kinase 1 (Homo sapiens), sequence (Q05397 2-1052 limits assumed): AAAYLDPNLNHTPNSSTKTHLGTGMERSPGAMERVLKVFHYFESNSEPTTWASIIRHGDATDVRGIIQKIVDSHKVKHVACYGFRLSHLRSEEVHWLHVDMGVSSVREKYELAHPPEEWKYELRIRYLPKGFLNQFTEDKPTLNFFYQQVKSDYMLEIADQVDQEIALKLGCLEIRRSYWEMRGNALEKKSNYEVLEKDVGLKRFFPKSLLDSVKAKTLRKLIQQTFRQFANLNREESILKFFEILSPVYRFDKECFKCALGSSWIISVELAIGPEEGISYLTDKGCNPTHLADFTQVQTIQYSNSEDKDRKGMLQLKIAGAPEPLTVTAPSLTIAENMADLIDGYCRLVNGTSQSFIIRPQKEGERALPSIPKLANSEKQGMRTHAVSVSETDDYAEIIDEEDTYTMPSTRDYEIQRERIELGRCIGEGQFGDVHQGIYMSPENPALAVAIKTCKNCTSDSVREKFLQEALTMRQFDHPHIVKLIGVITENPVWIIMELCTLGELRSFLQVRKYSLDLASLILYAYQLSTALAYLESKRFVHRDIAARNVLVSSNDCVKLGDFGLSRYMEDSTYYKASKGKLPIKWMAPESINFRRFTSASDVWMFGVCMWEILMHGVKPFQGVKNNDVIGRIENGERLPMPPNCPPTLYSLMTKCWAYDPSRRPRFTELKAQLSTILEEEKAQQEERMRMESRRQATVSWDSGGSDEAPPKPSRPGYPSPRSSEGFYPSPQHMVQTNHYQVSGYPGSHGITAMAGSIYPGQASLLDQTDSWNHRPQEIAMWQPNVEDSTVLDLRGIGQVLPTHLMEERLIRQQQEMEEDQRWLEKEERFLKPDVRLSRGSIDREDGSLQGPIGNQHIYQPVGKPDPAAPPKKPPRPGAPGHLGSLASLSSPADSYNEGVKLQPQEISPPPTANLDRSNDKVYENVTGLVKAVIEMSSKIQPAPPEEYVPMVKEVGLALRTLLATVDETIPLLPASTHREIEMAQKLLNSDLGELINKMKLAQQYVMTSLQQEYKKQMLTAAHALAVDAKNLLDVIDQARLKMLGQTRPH

With C/C1=C\CC(C)(C)/C=C/C(=O)/C(C)=C/CC1 [ZERUMBONE] the Activity (A549 [1]) was “Toxic”, the Activity (A549 [2]) was “Non-toxic” and the inhibition [3] was “Active”. The inhibition at 5 µM (A549 [4]) was 48%, the inhibition at 10 µM (A549 [5]) was 69% and the inhibition [6] was “Dose-dependent effect”. The inhibition [7] was “Dose-dependent effect”, the inhibition [8] was “Dose-dependent effect” and the Activity (A549 [9]) was “Non-toxic”. The Activity (A549 [10]) was “Non-toxic”, the Activity (A549 [11]) was “Non-toxic” and the inhibition [12] was “Active”. For the same compound, the inhibition [13] was “Active”, the Activity (A549 [14]) was “Non-toxic” and the Activity (A549 [15]) was “Non-toxic”.

Reference: ChEMBL document CHEMBL3785032, “Zerumbone Suppresses Osteopontin-Induced Cell Invasion Through Inhibiting the FAK/AKT/ROCK Pathway in Human Non-Small Cell Lung Cancer A549 Cells” (J Nat Prod, 2016)
